From ChEMBL document CHEMBL1268816, “Discovery of a series of potent, orally active α,α-disubstituted piperidine NK(1) antagonists” (Bioorg Med Chem Lett, 2010)

Tests used:
Substance-P receptor = Substance-P receptor (Homo sapiens, UniProt P25103); experiment: Displacement of [3H]SAr-Met from human recombinant NK1 receptor expressed in CHO cells; type: cell-based
Summary of the method: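 Membranes from CHO cells expressing recombinant human NK1 receptor; radioligand [3H]-Sar-Met substance P used near its experimentally derived Kd. Ki derived by Cheng–Prusoff equation. Binding values are the average of two or three independent determinations.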

[1] = AUC (0 to 6 hrs) in rat at 10 mg/kg, po after 6 hrs; type: ADME, organism-based; design: time < 6 hr, dose 10 mg/kg, route oral; conditions: plasma
Summary of the method: (§1)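 Rat pharmacokinetics after oral dosing at 10 mpk (unless otherwise specified), vehicle 20% HPBCD.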

Meriones unguiculatus [2] = experiment: Inhibition of GR-73632-induced foot tapping in Mongolian gerbil assessed as duration of repetitive hind foot tapping pretreated at 1 mg/kg, icv before GR-73632 challenge measured after 4 hrs; type: functional; conditions: oral, in the assay text read “po before” for “icv before”
Summary of the method: (§2)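 Female Mongolian gerbils given NK1 agonist GR73632 (3 pmol) by icv injection. Test antagonists given orally in 0.4% methylcellulose in distilled water at the indicated dose, at various pretreatment times before agonist. After recovery from anesthesia, animals observed 5 min in clear boxes and hind-foot tapping duration timed. Result expressed as % decrease versus vehicle-treated controls.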

Meriones unguiculatus [3] = experiment: Inhibition of GR-73632-induced foot tapping in Mongolian gerbil assessed as duration of repetitive hind foot tapping pretreated at 0.3 mg/kg, icv before GR-73632 challenge measured after 4 hrs; type: functional; conditions: oral, in the assay text read “po” for “icv”; summary of the method: as §2
[4] = AUC (0 to 6 hrs) in rat at 10 mg/kg, po; type: ADME, organism-based; design: time < 6 hr, dose 10 mg/kg, route oral; conditions: plasma; summary of the method: as §1
Meriones unguiculatus [5] = experiment: Inhibition of GR-73632-induced foot tapping in Mongolian gerbil assessed as duration of repetitive hind foot tapping pretreated at 0.1 mg/kg, icv before GR-73632 challenge measured after 4 hrs; type: functional; conditions: oral, in the assay text read “po” for “icv”; summary of the method: as §2
[6] = Half life in rat at 10 mg/kg, po; type: ADME, organism-based; design: dose 10 mg/kg, route oral; conditions: in vivo; summary of the method: as §1
[7] = AUC (0 to 6 hrs) in rat at 5 mg/kg, po after 24 hrs; type: ADME, organism-based; design: time < 6 hr, dose 5 mg/kg, route oral; conditions: plasma
[8] = Oral bioavailability in rat at 10 mg/kg; type: ADME, organism-based; conditions: in vivo; summary of the method: as §1

Chain of Substance-P receptor (P25103 whole entry): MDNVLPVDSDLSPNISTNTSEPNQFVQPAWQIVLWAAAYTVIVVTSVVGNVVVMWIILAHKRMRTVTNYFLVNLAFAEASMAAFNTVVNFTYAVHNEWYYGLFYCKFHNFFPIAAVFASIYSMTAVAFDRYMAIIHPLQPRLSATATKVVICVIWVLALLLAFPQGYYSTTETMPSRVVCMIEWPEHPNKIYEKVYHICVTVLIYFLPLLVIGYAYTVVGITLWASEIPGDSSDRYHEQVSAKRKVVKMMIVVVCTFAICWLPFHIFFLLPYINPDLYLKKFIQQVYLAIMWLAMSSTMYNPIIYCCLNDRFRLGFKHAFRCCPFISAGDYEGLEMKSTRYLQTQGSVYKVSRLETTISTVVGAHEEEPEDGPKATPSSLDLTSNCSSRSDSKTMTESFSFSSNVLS

| Structure (SMILES) | Ki (Substance-P receptor) [nM] | AUC(0-t) at 6 h [1] [µg·h/mL] | AUC(0-t) at 6 h [4] [µg·h/mL] | half-life [6] [h] | AUC(0-t) at 6 h [7] [µg·h/mL] | bioavailability [8] [%] | inhibition in vivo at 1 mg/kg (Meriones unguiculatus [2]) [%] | inhibition in vivo at 0.3 mg/kg (Meriones unguiculatus [3]) [%] | inhibition in vivo at 0.1 mg/kg (Meriones unguiculatus [5]) [%] |
| --- | --- | --- | --- | --- | --- | --- | --- | --- | --- |
| FC(F)(F)c1cc(COCC2(c3ccccc3)CCCCN2)cc(C(F)(F)F)c1 (configuration not stated) | 1 |  |  |  |  |  |  |  |  |
| C[C@@H](OC[C@@]1(c2ccccc2)CC[C@H](C(=O)NC2CC2)CN1)c1cc(C(F)(F)F)cc(C(F)(F)F)c1 | 0.34 | 1.94 |  |  |  |  | 45 |  |  |
| CCC(=O)N[C@H]1CC[C@@](CO[C@H](C)c2cc(C(F)(F)F)cc(C(F)(F)F)c2)(c2ccccc2)NC1 | 0.29 |  | 1.95 |  |  |  | 100 | 93 | 50 |
| C[C@@H](OC[C@@]1(c2ccccc2)CC[C@@H](C(=O)NC2CC2)CN1)c1cc(C(F)(F)F)cc(C(F)(F)F)c1 | 0.4 |  |  |  |  |  | 69 |  |  |
| C[C@@H](OC[C@@]1(c2ccccc2)CC[C@H](Nc2ncccn2)CN1)c1cc(C(F)(F)F)cc(C(F)(F)F)c1 | 0.33 |  |  |  |  |  | 5 |  |  |
| C[C@@H](OC[C@@]1(c2ccccc2)CC[C@H](NS(C)(=O)=O)CN1)c1cc(C(F)(F)F)cc(C(F)(F)F)c1 | 1.03 |  | 5.94 |  |  |  | 90 | 25 |  |
| CNC(=O)[C@@H]1CC[C@@](CO[C@H](C)c2cc(C(F)(F)F)cc(C(F)(F)F)c2)(c2ccccc2)NC1 | 0.56 | 0.166 |  |  |  |  | 80 |  |  |
| C[C@@H](OC[C@@]1(c2ccccc2)CC[C@H](NC(=O)C2CC2)CN1)c1cc(C(F)(F)F)cc(C(F)(F)F)c1 | 0.23 |  | 5.26 |  |  |  | 100 | 79 |  |
| C[C@@H](OC[C@@]1(c2ccccc2)CC[C@H](NC2=NCCO2)CN1)c1cc(C(F)(F)F)cc(C(F)(F)F)c1 | 0.28 |  |  |  |  |  | 37 |  |  |
| C[C@@H](OC[C@@]1(c2ccccc2)CC[C@H](NC(N)=O)CN1)c1cc(C(F)(F)F)cc(C(F)(F)F)c1 | 0.69 |  | 6.04 |  |  |  | 96 | 6 |  |
| C[C@@H](OC[C@@]1(c2ccccc2)CC[C@H](N2CCNC2=O)CN1)c1cc(C(F)(F)F)cc(C(F)(F)F)c1 | 0.59 |  |  |  |  |  | 86 | 71 |  |
| CCNC(=O)[C@H]1CC[C@@](CO[C@H](C)c2cc(C(F)(F)F)cc(C(F)(F)F)c2)(c2ccccc2)NC1 | 0.37 | 3.68 |  |  |  |  | 92 | 28 |  |

The remaining compounds from weak to strong by Ki (Substance-P receptor), led by results:

| Ki (Substance-P receptor) [nM] | AUC(0-t) at 6 h [1] [µg·h/mL] | AUC(0-t) at 6 h [4] [µg·h/mL] | half-life [6] [h] | AUC(0-t) at 6 h [7] [µg·h/mL] | bioavailability [8] [%] | Structure (SMILES) | inhibition in vivo at 1 mg/kg (Meriones unguiculatus [2]) [%] | inhibition in vivo at 0.3 mg/kg (Meriones unguiculatus [3]) [%] | inhibition in vivo at 0.1 mg/kg (Meriones unguiculatus [5]) [%] |
| --- | --- | --- | --- | --- | --- | --- | --- | --- | --- |
| 1.13 |  |  |  |  |  | CCNC(=O)[C@@H]1CC[C@@](CO[C@H](C)c2cc(C(F)(F)F)cc(C(F)(F)F)c2)(c2ccccc2)NC1 | 78 |  |  |
| 0.35 |  | 0.795 |  |  |  | CC(=O)N[C@@H]1CC[C@@](CO[C@H](C)c2cc(C(F)(F)F)cc(C(F)(F)F)c2)(c2ccccc2)NC1 | 76 | 36 |  |
| 0.3 |  |  |  |  |  | C[C@@H](OC[C@@]1(c2ccccc2)CCCCN1)c1cc(C(F)(F)F)cc(C(F)(F)F)c1 |  |  |  |
| 0.26 |  | 13.8 |  |  |  | C[C@@H](OC[C@@]1(c2ccccc2)CC[C@H](N2CCCC2=O)CN1)c1cc(C(F)(F)F)cc(C(F)(F)F)c1 | 61 |  |  |
| 0.26 |  |  |  |  |  | CNC(=O)[C@H]1CC[C@@](CO[C@H](C)c2cc(C(F)(F)F)cc(C(F)(F)F)c2)(c2ccccc2)NC1 | 91 | 29 |  |
| 0.22 |  |  | 3.4 | 2.6 | 68 | C[C@@H](OC[C@@]1(c2ccccc2)CC[C@H](C(N)=O)CN1)c1cc(C(F)(F)F)cc(C(F)(F)F)c1 | 92 | 82 |  |
| 0.19 | 1.69 |  |  |  |  | C[C@@H](OC[C@@]1(c2ccccc2)CC[C@@H](C(N)=O)CN1)c1cc(C(F)(F)F)cc(C(F)(F)F)c1 | 90 | 75 |  |
| 0.15 |  | 10 | 3.2 |  | 63 | CC(=O)N[C@H]1CC[C@@](CO[C@H](C)c2cc(C(F)(F)F)cc(C(F)(F)F)c2)(c2ccccc2)NC1 | 100 | 99 | 83 |
